Compound activity: PubChem BioAssay, several laboratories
Shown are actives, neighbours in structure and some others; about 3.2% of the full set was active somewhere.
DSG3 Ab inh – inhibitors of pemphigus antibody binding to DSG3, primary screen, biochemical, bead-based, flow cytometry, scFv-GFP; Desmoglein-3 (Homo sapiens), P32926; DSG3-coupled beads, scFv-anti-DSG3-GFP binding; active compounds read low; binding (percent of control), % at 10 µM; 310,000 tested, 0.48% active; AID 588358, 2011;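 active = binding more than 3 SD below its plate's average and above zero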;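 also: hits lower antibody fragment binding to DSG3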
UBC13 inh – UBC13 polyubiquitin chain formation inhibitors, primary screen, biochemical, TR-FRET, uHTS | AID 485273, 2010 | 330,000 tested, 0.47% active | inhibition, % at 20 µM; in the data active = inhibition above about 45%, passing the limit was not always enough
MEKK2 mut-MEK5 – MEK5 binding signal on mutant MEKK2 PB1, primary screen, biochemical, multiplex bead flow cytometry, Alexa488-MEK5 | 290,000 tested, 0.35% active | percent response, % at 10 µM | Alexa488-MEK5 binding to MEKK2 mutant | AID 1530, 2009; in the data active = percent response above about 24%, passing the limit was not always enough
Apaf-1 inh – inhibitors of human Apaf-1 apoptosome, primary screen, biochemical, DEVD-Rh110 fluorescence, uHTS. Apoptotic protease-activating factor 1 (Homo sapiens), O14727. reconstituted apoptosome caspase-3 activity. inhibition, % at 20 µM. 330,000 tested, 0.71% active; active = inhibition of at least 40% at 20 µM;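 also: plate controls were DMSO wells for no effect and DEVD-CHO caspase inhibitor wells for full effect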
Target sequence (O14727 whole entry, looked up): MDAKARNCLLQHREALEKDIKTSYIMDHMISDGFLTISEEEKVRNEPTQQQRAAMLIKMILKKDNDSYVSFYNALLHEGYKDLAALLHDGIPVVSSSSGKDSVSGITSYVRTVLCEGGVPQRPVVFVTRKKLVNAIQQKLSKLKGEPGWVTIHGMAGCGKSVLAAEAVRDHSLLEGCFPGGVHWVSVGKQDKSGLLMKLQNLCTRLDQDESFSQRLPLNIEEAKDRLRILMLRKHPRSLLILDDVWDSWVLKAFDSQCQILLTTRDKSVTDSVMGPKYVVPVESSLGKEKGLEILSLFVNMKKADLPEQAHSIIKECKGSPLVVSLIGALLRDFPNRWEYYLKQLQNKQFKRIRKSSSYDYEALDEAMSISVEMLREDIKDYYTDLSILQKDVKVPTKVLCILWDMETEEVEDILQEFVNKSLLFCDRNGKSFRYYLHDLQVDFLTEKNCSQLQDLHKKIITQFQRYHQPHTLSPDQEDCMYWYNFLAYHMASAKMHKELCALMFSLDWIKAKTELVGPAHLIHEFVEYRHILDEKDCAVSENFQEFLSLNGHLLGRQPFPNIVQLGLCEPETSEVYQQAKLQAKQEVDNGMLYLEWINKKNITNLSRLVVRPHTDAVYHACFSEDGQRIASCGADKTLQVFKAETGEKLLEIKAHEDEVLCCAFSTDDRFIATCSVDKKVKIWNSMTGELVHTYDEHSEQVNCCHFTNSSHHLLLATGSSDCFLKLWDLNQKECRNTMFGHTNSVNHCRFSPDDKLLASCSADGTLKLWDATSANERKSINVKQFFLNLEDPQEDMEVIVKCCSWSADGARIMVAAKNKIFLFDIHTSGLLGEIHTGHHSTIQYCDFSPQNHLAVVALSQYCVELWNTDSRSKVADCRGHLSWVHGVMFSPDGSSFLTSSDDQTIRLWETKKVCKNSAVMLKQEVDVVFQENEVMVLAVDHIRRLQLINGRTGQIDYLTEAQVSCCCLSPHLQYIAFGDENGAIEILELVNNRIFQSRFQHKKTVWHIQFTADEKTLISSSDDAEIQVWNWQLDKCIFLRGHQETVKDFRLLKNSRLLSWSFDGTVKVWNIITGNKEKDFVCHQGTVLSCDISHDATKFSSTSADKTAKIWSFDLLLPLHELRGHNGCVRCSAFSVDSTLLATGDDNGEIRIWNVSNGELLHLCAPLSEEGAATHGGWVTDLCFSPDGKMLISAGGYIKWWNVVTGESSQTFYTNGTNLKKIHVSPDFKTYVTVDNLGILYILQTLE
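Material: reconstituted apoptosome with Apaf-1, cytochrome c, caspase-9, procaspase-3, dATP. Technique: Rh110 fluorescence intensity. Buffer or medium: pH 7.5 Hepes buffer with CHAPS, BSA, DTT. Times: 30 min plus 50 min, RT.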
MEKK3 PB1 HTS – modulators of MEKK3-MEK5 PB1 binding, primary screen, biochemical, wildtype MEKK3, multiplex bead flow cytometry, Alexa488-MEK5 | Mitogen-activated protein kinase kinase kinase 3 (Homo sapiens), Q99759 | bead-based flow cytometry, Alexa488-MEK5 binding to MEKK3; actives lie on both sides; 0 = blocked by unlabeled MEK5, 100 = vehicle | binding response (% of control), % at 10 µM | 290,000 tested, 1.4% active | AID 1529, 2009;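 active = binding response more than 3 SD above or below the average of its plate-row segment, actives on both sides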;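 also: Alexa488 bead fluorescence after subtracting the streptavidin-only scavenger bead signal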
MEKK2wt PB1 HTS – modulators of MEK5 binding to wildtype MEKK2, primary screen, biochemical, multiplex bead flow cytometry, Alexa488-MEK5. 290,000 tested, 1.1% active. Mitogen-activated protein kinase kinase kinase 2 (Homo sapiens), Q9Y2U5. Alexa488-MEK5 binding to MEKK2 WT; actives lie on both sides. binding response (% of control), % at 10 µM. AID 1531, 2009; in the data active = binding response below about 67% or above about 130%
MEKK2wt confirm – modulators of MEK5 binding to wildtype MEKK2, confirmation, biochemical, single concentration, multiplex bead flow cytometry; shares compounds with MEKK3 PB1 HTS; Alexa488-MEK5 binding to MEKK2 WT; actives lie on both sides; binding response (% of control), % at 10 µM; 5,900 tested, 2.4% active; AID 1892, 2009; in the data active = binding response below about 16% or above about 210%; inactive = in between
MEKK2mut confirm – mutant MEKK2 PB1-MEK5 binding signal retest – biochemical, single concentration, multiplex bead flow cytometry, confirmation | 5,900 tested, 2% active | percent response, % at 10 µM | Alexa488-MEK5 binding to MEKK2 mutant | shares compounds with MEKK3 PB1 HTS; in the data active = percent response mostly above about 71%, no sharp cut-off; inactive = mostly below about 38%;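 also: higher means compound restores mutant binding toward wildtype level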
MEKK3-MEK5 inh – MEKK3 wild-type PB1 binding to MEK5, inhibitors, confirmation, biochemical, bead multiplex flow cytometry, single concentration, wildtype; shares compounds with MEKK3 PB1 HTS; binding response (% of control), % at 10 µM; Alexa488-MEK5 binding to MEKK3; active compounds read low; AID 1894, 2009; 5,900 tested, 1.8% active;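 active = binding response below 72% of control, or above a set upper limit, though filed actives all read lower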;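 also: 100% = DMSO only wells and 0% = binding blocked by excess unlabeled MEK5; lower values mean stronger disruption of MEK5 binding to MEKK3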
* marks the source's active call; other numbers are inactive results; / = not tested or not shown; [ ] = remark or other dose.

SMILES	DSG3 Ab inh	UBC13 inh	MEKK2 mut-MEK5	Apaf-1 inh	MEKK3 PB1 HTS	MEKK2wt PB1 HTS	MEKK2wt confirm	MEKK2mut confirm	MEKK3-MEK5 inh
O=C(c1ccc(-n2cccc2)cc1)N1CCN(Cc2ccccc2)CC1	101	4	-9	0	89	88	/	/	/
COC(=O)[C@H]1C[C@H](OC(=O)Nc2c(C)noc2C)[C@@]2(O)CN(S(=O)(=O)c3ccc(C)cc3)CC2[C@H]1C(=O)OC (stereo partly drawn)	98	/	/	/	/	/	/	/	/
C=CCNC(=S)Nc1cccc(NC(=S)NCC=C)c1	95	-3	-1	-3	101	99	/	/	/
COc1c(/C=N/Nc2ccc(C(=O)O)cc2)c(CCN(C)C(C)=O)cc2c1OCO2	91	-11	-15	0	94	89	/	/	/
Cc1cccc(C)c1NC(=O)C1CCCN1C(=O)NCc1ccccc1 (stereo not drawn)	104	-4	0	0	102	100	/	/	/
Cc1nn(Cc2cccc(C(=O)Nn3cc([N+](=O)[O-])cn3)c2)c(C)c1[N+](=O)[O-]	116	-9	0	19	128*	104	96	-12	97
C#CCOCCOCCOCCNc1nc(N2CCN(C(=O)[C@H]([C@@H](C)CC)n3cc([C@@H](N)CC(C)C)nn3)CC2)nc(N2CCN(C(=O)[C@H](Cc3ccc(O)cc3)n3cc([C@@H](N)CC(C)C)nn3)CC2)n1	/	33	35	-5	112	150*	150	30	108
CC(C)(CNC(=O)c1cccc(NS(=O)(=O)c2ccc(Br)cc2)c1)N1CCOCC1	/	-11	7	-1	101	103	/	/	/
CCc1[nH]nc(C(=O)N/N=C/c2ccncc2)c1C	111	2	5	-18	99	106	/	/	/
O=C(Cn1cccc1C(=O)c1ccccc1)NCCN1CCCCCC1	/	20	25*	21	115	171*	157	30	104
C=C(C)C1CC=C(C)/C(=N\NC(=S)Nc2ccc(C)cc2)C1 (stereo not drawn)	102	11	-1	2	109	107	/	/	/
CC(C)(Cc1nc2ccccc2[nH]1)c1nc2ccccc2[nH]1	100	/	/	/	/	/	/	/	/
COc1cccc(NC(=O)CSc2nnc(Cn3cnc([N+](=O)[O-])n3)n2C)c1	110	-8	2	-8	107	96	/	/	/
COc1ccc2nc3cc(Cl)ccc3c(Nc3cc(CN4CCCC4)c(O)c(CN4CCCC4)c3)c2n1	/	-88	22	62*	97	138*	138	26	96
O=C(Nc1nc2ccccc2[nH]1)c1ccccc1	99	-1	-23	6	13*[inhibitor]	21*[inhibitor]	103	1	102
CCOC(=O)CN(c1sc(C)c(C)c1C(=O)OCC)S(=O)(=O)c1ccc(C)cc1	111	/	/	/	/	/	/	/	/
CSc1ccc(CN2CCC(CO)(Cc3ccc(Cl)cc3)CC2)cc1	101	8	19	4	105	140*	137	21	106
O=C(Nc1ccon1)c1cccc(C(F)(F)F)c1	101	0	-3	-11	70*[inhibitor]	77	96	-4	102
CCn1c(SCC(=O)Nc2cc(C(C)(C)C)nn2-c2ccccc2)nnc1-c1cccs1	87	4	0	-11	151*	107	100	-10	101
CC(=O)Nc1nnc(C2=COCCO2)o1	116	0	-4	-20	58*[inhibitor]	78	101	-1	99
Cc1ccc(S(=O)(=O)N2CCN(CC(=O)N/N=C\C(Cl)=C\c3ccccc3)CC2)cc1	104	6	0	12	137*	106	96	-5	99
CCc1ccc(C(=O)COC(=O)c2cccnc2Cl)cc1	103	9	-16	6	72*[inhibitor]	74	100	-3	103
Cc1cccc(NC(=O)C(=O)NCC2CCCN2S(=O)(=O)c2ccccc2)c1 (stereo not drawn)	109	-7	/	17	/	/	/	/	/
CCOC(=O)C1=C(N)OC2=C(C(=O)CC(C)(C)C2)C1c1ccc(CC)s1 (stereo not drawn)	107	1	-15	7	40*[inhibitor]	41*[inhibitor]	95	-4	102
COc1ccc(CNC(=O)C(c2ccco2)N(C(=O)c2ccccn2)c2ccccc2)cc1 (stereo not drawn)	101	-10	-15	7	59*[inhibitor]	55*[inhibitor]	96	-4	98
SMILES	DSG3 Ab inh	UBC13 inh	MEKK2 mut-MEK5	Apaf-1 inh	MEKK3 PB1 HTS	MEKK2wt PB1 HTS	MEKK2wt confirm	MEKK2mut confirm	MEKK3-MEK5 inh
O=C(CCn1nc(-c2ccc(Cl)cc2)ccc1=O)NCCCN1CCCCCC1	111	17	50*	9	110	193*	191	47	109
COc1ccc(/C=C2\Sc3ccc(C(=O)N4CCc5ccccc5C4)cc3N(C)C2=O)cc1	/	4	0	11	130*	102	94	-7	93
Cc1ccc(CN(C)C(=O)c2cc(COc3cccc(C(F)(F)F)c3)on2)o1	/	-11	4	27	100	98	/	/	/
c1ccc(CNc2ccc(CNc3ncn[nH]3)cc2)cc1	92	7	3	-1	108	94	/	/	/
O=C(CN1CCOCC1)Nc1ncc(Cc2cccc(Cl)c2)s1	80	-11	0	-1	152*	109	105	3	106
CCOc1ccc(-n2c(COc3ccccc3)nnc2SCC(N)=O)cc1	98	-2	5	8	122*	106	98	-2	103
COc1ccc(NS(=O)(=O)c2ccc(C(=O)N(C)Cc3cccs3)cc2)cc1	112	0	/	12	/	/	/	/	/
